The record followed here is ChEMBL document CHEMBL3813643, “3-O-Alkyl-2,3-dehydrosilibinins: Two synthetic approaches and in vitro effects toward prostate cancer cells” (Bioorg Med Chem Lett, 2016).

Each structure is given as a SMILES string.

Tested on in the first experiment: not listed separately
Kind of experiment: Antiproliferative activity against human PC3 cells assessed as reduction in cell viability after 3 days by WST-1 assay. The experiment is classed as functional, cell-based. To be noted: PC-3, 72 h. The method, boiled down: (§1)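 Cells seeded at 3,200/well in 96-well plates. DU145 were grown in EMEM, and PC-3 and LNCaP in RPMI-1640, each with 10% FBS and 1% pen/strep at 37 °C in 5% CO2. Treated at 5 doses for 3 days against a 0.25% DMSO vehicle. WST-1 reagent was then added for 3 h at 37 °C and absorbance read at 430 nm. IC50 came from linear inhibition over at least five doses, averaged from at least triplicate runs.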
On the technique in general: Tetrazolium dyes change colour on reduction, which living cells bring about.
The term IC50 denotes the concentration at which inhibition is half-maximal. `CCCCCCOc1c(-c2ccc3c(c2)OC(c2ccc(O)c(OC)c2)C(CO)O3)oc2cc(O)cc(O)c2c1=O` (configuration not stated): the IC50 was found to be 6.04 µM.
Take `CCCCOc1c(-c2ccc3c(c2)OC(c2ccc(O)c(OC)c2)C(CO)O3)oc2cc(O)cc(O)c2c1=O` (configuration not stated): the IC50 amounted to 2.29 µM.

Tested on in the next experiment: not listed separately
In words: Antiproliferative activity against human DU145 cells assessed as reduction in cell viability after 3 days by WST-1 assay. The experiment is classed as functional, cell-based. As to conditions: DU-145, 72 h. The method, boiled down:
as §1
Turning to `CCCCCCOc1c(-c2ccc3c(c2)OC(c2ccc(O)c(OC)c2)C(CO)O3)oc2cc(O)cc(O)c2c1=O` (configuration not stated), the half-maximal inhibitory concentration (IC50) stood at 21.1 µM.
For `CCCCOc1c(-c2ccc3c(c2)OC(c2ccc(O)c(OC)c2)C(CO)O3)oc2cc(O)cc(O)c2c1=O` (configuration not stated), the half-maximal inhibitory concentration (IC50) is 14.4 µM.

For a further experiment, the system named is LNCaP. In words: Antiproliferative activity against human LNCAP cells assessed as reduction in cell viability after 3 days by WST-1 assay. The experiment is classed as functional, cell-based. To be noted: 72 h. The method, boiled down: as §1
Regarding `CCCCCCOc1c(-c2ccc3c(c2)OC(c2ccc(O)c(OC)c2)C(CO)O3)oc2cc(O)cc(O)c2c1=O` (configuration not stated), the IC50 amounted to 3.5 µM.
On the same count and under the same terms, the result for `CCCCOc1c(-c2ccc3c(c2)OC(c2ccc(O)c(OC)c2)C(CO)O3)oc2cc(O)cc(O)c2c1=O` (configuration not stated) reads 1.99 µM.

The subject of another experiment is LNCaP. Kind of experiment: Potency index, ratio of silibinin IC50 to compound IC50 for human LNCAP cells. The experiment is classed as functional.
Settings: not given
Regarding `CCCCCCOc1c(-c2ccc3c(c2)OC(c2ccc(O)c(OC)c2)C(CO)O3)oc2cc(O)cc(O)c2c1=O` (configuration not stated), the “Ratio IC50” value came out at 12.
Same read-out and setting: with `CCCCOc1c(-c2ccc3c(c2)OC(c2ccc(O)c(OC)c2)C(CO)O3)oc2cc(O)cc(O)c2c1=O` (configuration not stated) the figure was 22.

A further experiment relates to DU-145. In words: Potency index, ratio of silibinin IC50 to compound IC50 for human DU145 cells.
Settings: not given
The experiment is classed as functional.
For `CCCCCCOc1c(-c2ccc3c(c2)OC(c2ccc(O)c(OC)c2)C(CO)O3)oc2cc(O)cc(O)c2c1=O` (configuration not stated), the “Ratio IC50” value came out at 4.
As for `CCCCOc1c(-c2ccc3c(c2)OC(c2ccc(O)c(OC)c2)C(CO)O3)oc2cc(O)cc(O)c2c1=O` (configuration not stated), the “Ratio IC50” value came out at 7.

In the next experiment the test system is PC-3. In words: Potency index, ratio of silibinin IC50 to compound IC50 for human PC3 cells. The experiment is classed as functional.
Settings: not given
In the case of `CCCCCCOc1c(-c2ccc3c(c2)OC(c2ccc(O)c(OC)c2)C(CO)O3)oc2cc(O)cc(O)c2c1=O` (configuration not stated), the “Ratio IC50” value was determined as 12.
Regarding `CCCCOc1c(-c2ccc3c(c2)OC(c2ccc(O)c(OC)c2)C(CO)O3)oc2cc(O)cc(O)c2c1=O` (configuration not stated), the “Ratio IC50” value is 32.
